According to paper PMC8210434 (ACS Omega, 2021):

Experiments:
CCI rats = assay: Chronic constriction injury; assay type: in vivo, Sprague–Dawley rats; settings: orally dosed
CYP2C9 = CYP2C9 (Homo sapiens, UniProt P11712); assay: CYP inhibition assay, CYP2C9; assay type: in vitro ADME
[1] = Human hepatocytes metabolic stability assay; assay type: in vitro ADME; settings: cryopreserved hepatocytes
CYP2C19 = CYP2C19 (Homo sapiens, UniProt P33261); assay: CYP inhibition assay, CYP2C19; assay type: in vitro ADME
monkeys = settings: 39 weeks of chronic dosing; cited from earlier work
[2] = Caco-2 cell permeability assay; assay type: in vitro ADME; settings: human, Caco-2, pH 7.4
[3] = Liver microsome stability assay, human; assay type: in vitro ADME; settings: liver microsomes, pH 7.4
[4] = Plasma protein binding by equilibrium dialysis, human; assay type: in vitro ADME; settings: pH 7.4
[5] = In vivo pharmacokinetic study in rats; settings: male, Sprague Dawley, rat, plasma
[6] = Plasma protein binding by equilibrium dialysis, rat; assay type: in vitro ADME; settings: pH 7.4
CYP2C8 = target: T1, CYP2C8 (Homo sapiens, UniProt P10632); assay: CYP inhibition assay, CYP2C8; assay type: in vitro ADME
T1 sequence (P10632 1-490): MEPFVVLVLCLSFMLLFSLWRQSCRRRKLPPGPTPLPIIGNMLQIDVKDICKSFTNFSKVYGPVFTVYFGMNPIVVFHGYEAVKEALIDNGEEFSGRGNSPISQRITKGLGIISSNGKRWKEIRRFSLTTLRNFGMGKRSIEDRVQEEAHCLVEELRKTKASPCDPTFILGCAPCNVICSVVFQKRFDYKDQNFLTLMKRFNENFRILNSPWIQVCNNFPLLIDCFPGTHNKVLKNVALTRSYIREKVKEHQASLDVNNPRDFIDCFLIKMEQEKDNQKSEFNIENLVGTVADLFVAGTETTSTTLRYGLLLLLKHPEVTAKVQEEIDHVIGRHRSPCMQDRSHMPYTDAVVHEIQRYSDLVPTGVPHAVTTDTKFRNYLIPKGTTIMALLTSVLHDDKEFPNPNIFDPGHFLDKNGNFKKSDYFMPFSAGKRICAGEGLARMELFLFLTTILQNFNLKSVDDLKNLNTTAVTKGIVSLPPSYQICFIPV

CYP3A4 = CYP3A4 (Homo sapiens, UniProt P08684); assay: CYP inhibition assay, CYP3A4; assay type: in vitro ADME
AT2R = settings: read-out: IC50 measured via a radiolabeled ligand-binding assay; cited from earlier work
rats = assay: Non-GLP 7-day acute rat toxicity study; assay type: in vivo, Sprague Dawley rats
Summary of the method: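 Rats received test compound daily for 7 days (non-GLP) at 200, 400 and 800 mg/kg/day, alongside a vehicle group. Endpoints were adverse events, laboratory abnormalities, salivary discharge scored 1 h after dosing, and gross anatomy of kidneys, hearts and livers compared with vehicle.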

CYP1A2 = target: T2, CYP1A2 (Homo sapiens, UniProt P05177); assay: CYP inhibition assay, CYP1A2; assay type: in vitro ADME
T2 sequence (P05177 1-516): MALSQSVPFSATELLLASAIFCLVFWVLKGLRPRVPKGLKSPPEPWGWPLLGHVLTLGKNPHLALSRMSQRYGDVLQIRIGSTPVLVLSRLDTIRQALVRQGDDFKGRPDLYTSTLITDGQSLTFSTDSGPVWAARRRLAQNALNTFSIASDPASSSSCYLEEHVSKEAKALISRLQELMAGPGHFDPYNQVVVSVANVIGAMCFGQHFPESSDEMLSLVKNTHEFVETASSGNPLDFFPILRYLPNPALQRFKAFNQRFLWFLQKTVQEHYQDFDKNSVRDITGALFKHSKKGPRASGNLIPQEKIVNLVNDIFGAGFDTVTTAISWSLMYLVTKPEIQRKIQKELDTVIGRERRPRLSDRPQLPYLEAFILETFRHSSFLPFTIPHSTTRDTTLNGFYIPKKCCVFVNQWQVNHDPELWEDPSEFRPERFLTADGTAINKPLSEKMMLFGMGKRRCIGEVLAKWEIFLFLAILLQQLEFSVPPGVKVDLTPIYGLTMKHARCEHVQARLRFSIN

CYP2D6 = CYP2D6 (Homo sapiens, UniProt P10635); assay: CYP inhibition assay, CYP2D6; assay type: in vitro ADME
hERG channel = hERG channel (Homo sapiens, UniProt Q12809); assay: hERG patch clamp assay; assay type: cell-based
[7] = Liver microsome stability assay, rat; assay type: in vitro ADME; settings: liver microsomes, pH 7.4
NG108-15 cells = assay: NG108-15 neurite outgrowth assay; assay type: cell-based; settings: 1 μM compound, 0.1 μM angiotensin II, three days
human AT1R = target: T3, human AT1R (Homo sapiens, UniProt P30556); assay: AT1R competitive binding assay; settings: 10 μM
T3 sequence (P30556 1-359): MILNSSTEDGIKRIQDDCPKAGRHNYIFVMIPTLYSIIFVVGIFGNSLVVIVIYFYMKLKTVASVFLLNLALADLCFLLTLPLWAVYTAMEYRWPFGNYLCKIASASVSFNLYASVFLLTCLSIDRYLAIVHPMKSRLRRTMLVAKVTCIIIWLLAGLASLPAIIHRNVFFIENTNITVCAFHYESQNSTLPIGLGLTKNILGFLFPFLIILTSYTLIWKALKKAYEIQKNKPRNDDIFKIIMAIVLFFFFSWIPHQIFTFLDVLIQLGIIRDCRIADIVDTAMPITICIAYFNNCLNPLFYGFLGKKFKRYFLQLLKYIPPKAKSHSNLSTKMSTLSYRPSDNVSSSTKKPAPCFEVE

Chain of CYP2C9 (P11712 whole entry): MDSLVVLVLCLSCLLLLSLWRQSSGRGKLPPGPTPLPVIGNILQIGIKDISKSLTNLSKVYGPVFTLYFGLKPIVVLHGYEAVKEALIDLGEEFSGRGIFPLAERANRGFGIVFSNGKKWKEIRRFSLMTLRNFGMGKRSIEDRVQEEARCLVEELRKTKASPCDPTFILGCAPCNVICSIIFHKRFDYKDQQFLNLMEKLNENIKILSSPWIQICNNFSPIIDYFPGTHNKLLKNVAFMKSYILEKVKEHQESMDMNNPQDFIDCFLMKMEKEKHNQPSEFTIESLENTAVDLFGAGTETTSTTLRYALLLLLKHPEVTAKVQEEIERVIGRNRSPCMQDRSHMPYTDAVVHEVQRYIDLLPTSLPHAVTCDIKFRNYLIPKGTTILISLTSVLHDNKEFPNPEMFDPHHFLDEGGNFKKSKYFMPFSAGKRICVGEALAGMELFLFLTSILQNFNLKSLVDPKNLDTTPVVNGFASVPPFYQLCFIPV
Chain of CYP2D6 (P10635 whole entry): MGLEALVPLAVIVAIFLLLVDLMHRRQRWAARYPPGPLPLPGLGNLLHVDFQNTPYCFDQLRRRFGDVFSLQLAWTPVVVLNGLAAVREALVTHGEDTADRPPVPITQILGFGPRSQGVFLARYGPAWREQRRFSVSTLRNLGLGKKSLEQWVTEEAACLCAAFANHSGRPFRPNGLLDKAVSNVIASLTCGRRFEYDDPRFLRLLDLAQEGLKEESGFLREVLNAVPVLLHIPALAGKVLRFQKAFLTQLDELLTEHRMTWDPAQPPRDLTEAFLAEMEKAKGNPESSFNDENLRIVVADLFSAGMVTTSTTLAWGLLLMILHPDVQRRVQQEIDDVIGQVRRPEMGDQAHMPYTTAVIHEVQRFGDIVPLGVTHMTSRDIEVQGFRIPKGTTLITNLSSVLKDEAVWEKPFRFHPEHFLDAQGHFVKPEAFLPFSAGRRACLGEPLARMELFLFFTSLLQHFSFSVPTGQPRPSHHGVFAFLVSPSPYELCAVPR
Chain of hERG channel (Q12809 whole entry): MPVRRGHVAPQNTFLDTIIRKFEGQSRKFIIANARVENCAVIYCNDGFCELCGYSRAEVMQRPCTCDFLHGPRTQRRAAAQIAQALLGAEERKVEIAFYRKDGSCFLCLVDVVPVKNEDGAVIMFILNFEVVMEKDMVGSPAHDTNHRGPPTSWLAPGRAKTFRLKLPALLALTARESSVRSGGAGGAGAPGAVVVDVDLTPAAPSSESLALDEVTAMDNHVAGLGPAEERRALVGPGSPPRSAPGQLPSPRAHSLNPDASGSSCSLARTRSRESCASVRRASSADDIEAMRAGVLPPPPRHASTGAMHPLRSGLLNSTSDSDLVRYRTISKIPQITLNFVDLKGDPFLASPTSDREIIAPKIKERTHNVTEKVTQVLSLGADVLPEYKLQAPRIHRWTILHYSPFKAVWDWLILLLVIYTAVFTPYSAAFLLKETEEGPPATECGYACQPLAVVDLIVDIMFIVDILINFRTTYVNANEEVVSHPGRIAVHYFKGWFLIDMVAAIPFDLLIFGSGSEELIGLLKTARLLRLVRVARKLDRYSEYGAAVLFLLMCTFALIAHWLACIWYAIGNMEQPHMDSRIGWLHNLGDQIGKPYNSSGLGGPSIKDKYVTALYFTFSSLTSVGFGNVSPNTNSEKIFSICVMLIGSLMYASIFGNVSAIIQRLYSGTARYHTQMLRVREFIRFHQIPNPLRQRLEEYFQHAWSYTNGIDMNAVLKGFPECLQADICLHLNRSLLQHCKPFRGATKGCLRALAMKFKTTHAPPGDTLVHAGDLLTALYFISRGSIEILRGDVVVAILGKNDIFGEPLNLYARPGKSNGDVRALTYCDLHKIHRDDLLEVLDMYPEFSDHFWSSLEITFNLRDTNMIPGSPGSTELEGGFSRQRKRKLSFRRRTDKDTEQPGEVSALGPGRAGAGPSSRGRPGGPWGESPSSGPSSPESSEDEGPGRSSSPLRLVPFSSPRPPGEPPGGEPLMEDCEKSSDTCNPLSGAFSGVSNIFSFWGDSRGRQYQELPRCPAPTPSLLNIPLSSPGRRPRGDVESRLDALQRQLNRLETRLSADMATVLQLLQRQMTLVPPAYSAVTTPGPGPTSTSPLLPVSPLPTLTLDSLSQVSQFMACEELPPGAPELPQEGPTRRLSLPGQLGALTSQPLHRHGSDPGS
Chain of CYP3A4 (P08684 whole entry): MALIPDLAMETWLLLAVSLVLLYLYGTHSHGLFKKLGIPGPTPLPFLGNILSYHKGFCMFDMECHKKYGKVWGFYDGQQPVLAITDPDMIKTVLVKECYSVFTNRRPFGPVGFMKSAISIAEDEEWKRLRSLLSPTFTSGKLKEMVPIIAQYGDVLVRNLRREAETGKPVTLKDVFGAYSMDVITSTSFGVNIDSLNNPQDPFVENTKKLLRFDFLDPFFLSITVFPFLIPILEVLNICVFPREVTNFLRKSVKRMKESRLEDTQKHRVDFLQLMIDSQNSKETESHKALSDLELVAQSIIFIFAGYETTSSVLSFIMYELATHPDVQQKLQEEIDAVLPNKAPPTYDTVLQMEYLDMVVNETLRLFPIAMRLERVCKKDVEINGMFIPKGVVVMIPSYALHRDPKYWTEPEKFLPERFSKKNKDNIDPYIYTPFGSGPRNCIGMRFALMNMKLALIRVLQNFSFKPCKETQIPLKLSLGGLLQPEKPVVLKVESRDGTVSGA
Chain of CYP2C19 (P33261 whole entry): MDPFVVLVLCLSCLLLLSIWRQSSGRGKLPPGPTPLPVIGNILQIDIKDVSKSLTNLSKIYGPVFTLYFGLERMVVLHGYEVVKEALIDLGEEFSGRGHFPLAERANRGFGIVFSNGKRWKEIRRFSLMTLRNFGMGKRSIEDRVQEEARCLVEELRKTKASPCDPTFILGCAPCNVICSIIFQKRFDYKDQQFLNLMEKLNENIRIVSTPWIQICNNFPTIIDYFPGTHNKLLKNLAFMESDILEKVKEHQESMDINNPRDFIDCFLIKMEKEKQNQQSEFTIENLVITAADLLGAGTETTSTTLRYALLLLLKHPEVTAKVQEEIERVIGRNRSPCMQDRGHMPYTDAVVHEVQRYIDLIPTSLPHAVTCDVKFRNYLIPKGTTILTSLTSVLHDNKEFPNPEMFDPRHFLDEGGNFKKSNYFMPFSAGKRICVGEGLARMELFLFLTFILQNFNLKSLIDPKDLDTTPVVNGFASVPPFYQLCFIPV

## CC(C)C[C@H](CN)CC(=O)O [pregabalin]
CCI rats
  paw withdrawal threshold responsive to tactile stimulation (von Frey): significantly increased paw withdrawal threshold

## COc1ccc2c(c1OCc1ccccc1)C[C@@H](C(=O)O)N(C(=O)C(c1ccccc1)c1ccccc1)C2 [EMA401]
CYP2C9
  IC50: 7.4 µM
[1]
  CLint scaled at 1 μM: […]
CYP2C19
  IC50: > 50 µM
CCI rats
  paw withdrawal threshold responsive to tactile stimulation (von Frey): significantly increased paw withdrawal threshold
monkeys
  toxicity finding after chronic dosing: hepatotoxicity in monkeys
[2]
  Papp A→B at 90 min, 10 µM: […]
  Papp B→A at 90 min, 10 µM: […]
[3]
  CLint scaled at 1 μM: […]
[4]
  fraction unbound at 6 h, 1 μM: […]
[5]; iv, 1 mg/kg
  clearance: […]
  half-life: […]
[5]; po, 10 mg/kg
  AUC(0-t): […]
  Cmax: […]
  bioavailability: […]
[6]
  fraction unbound at 6 h, 1 μM: […]
CYP2C8
  IC50: 20 µM
CYP3A4
  IC50: > 50 µM
AT2R
  IC50: […]
rats; rat, 200, 400, and 800 mg/kg/day, 1 h after dosage
  salivary discharge: in high-, medium-, and low-dose groups
rats; rat, 7 days, kidneys, hearts, livers
  gross anatomy vs vehicle group: no distinguishable gross anatomy differences
rats; rat, oral gavage, 200, 400, and 800 mg/kg/day for 7 days
  tolerability: well tolerated with no serious adverse events or significant laboratory abnormalities
CYP1A2
  IC50: > 50 µM
CYP2D6
  IC50: > 50 µM
hERG channel
  IC50: […]
hERG channel; concentrations up to 10 μM
  hERG potassium channel activity: no hERG potassium channel activity
[7]
  CLint scaled at 1 μM: […]
NG108-15 cells
  effect on neurite outgrowth induced by angiotensin II: abolished neurite outgrowth induced by angiotensin II

## COc1ccc2c(c1OCc1ccc(OC(F)(F)F)cc1)C[C@@H](C(=O)O)N(c1nc3ccc(F)cc3o1)C2 [Compound 28]
Human AT1R
  hAT1R antagonistic activity at the highest tested concentration: none of them showed any hAT1R antagonistic activity
